High-throughput results deposited in PubChem BioAssay by The Scripps Research Institute Molecular Screening Center.
This is a sample that favours compounds with a hit; in the whole collection about 1.6% have one here.
IMP-1 inh = inhibitors of Pseudomonas aeruginosa IMP-1 metallo-beta-lactamase; purified IMP-1, nitrocefin hydrolysis, epi-absorbance fluorescence; actives 0.45% (n = 290,000); AID 1556; inhibition, % at 5.6 µM;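 active = inhibition above the mean plus 3 SD of all compounds in the same screening run, cut at about 4.5% in these data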
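System: purified IMP-1; amount: IMP-1 0.2 nM before substrate addition; compound: single dose, 5.6 µM; times: 25 °C, 15 min preincubation, 25 min reaction; signal: Epi-absorbance via hydrolysed-nitrocefin quenching of white-plate fluorescence, 480/530 nm, EDTA stop; benchmarks: DMSO with and without IMP-1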
VIM-2 inhibitor = blocks Pseudomonas aeruginosa VIM-2 metallo-beta-lactamase. inhibition, % at 5.6 µM. actives 0.89% (n = 290,000). purified VIM-2, nitrocefin hydrolysis, epi-absorbance fluorescence. AID 1527;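 active = inhibition above the mean of all tested compounds plus 3 SD, cutoff set per screening run, cut at about 7.5% in these data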;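 also: red hydrolysis product quenches plate fluorescence so inhibitors raise well fluorescence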
core dimer inh = blocks dimerization of HCV core protein; TR-FRET GST/Flag-core106 dimerization, 1536-well; inhibition, % at 5 µM; actives 0.33% (n = 300,000);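 active = inhibition above the mean of all tested compounds plus 3 SD, set per screening campaign, cut at about 45% in these data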
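Assay system – GST-tagged and Flag-tagged HCV core protein residues 1-106 · Quantity – core106 proteins, GST 13.5 nM and Flag 17 nM · Benchmarks – unlabelled core106 and no-GST-core106 wells · Read-out basis – percent inhibition of core106 dimerization signal · Detection – time-resolved FRET, ex 340 nm, em 617 and 671 nm · Schedule – 4 h at 22.5 °C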
DNA FID counter = fluorescent intercalator displacement, NS3 helicase counter-screen; actives 0.17% (n = 290,000); DNA fluorescent intercalator displacement, fluorescence; inhibition, % at 7.9 µM; in the data active = inhibition above about 37%;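 also: higher means more ethidium bromide displaced from hairpin DNA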
Numbers stand for hits; n = inactive; x = no result given.

SMILES | IMP-1 inh | VIM-2 inhibitor | core dimer inh | DNA FID counter
Cc1cccn2c(=O)c3cc(C(=O)NC4CCCC4)c(=N)n(CC4CCCO4)c3nc12 (configuration not stated) | n | n | n | n
CC(C)(C)c1ccc(OCc2ccc(C(=O)N/N=C/c3ccc(O)c(O)c3)cc2)cc1 | n | n | n | n
O=c1[nH]c2c(s1)C(c1ccc(O)cc1)C1C3CCC(C3)C1S2 (configuration not stated) | n | n | n | n
Cc1n[nH]c(=S)n1Cc1ccccc1 | n | 11 | n | n
Nc1nn2c(C(F)(F)F)cc(=O)[nH]c2c1N=Nc1cccc(F)c1 | n | n | n | n
CCN(C(=O)CN1C(=O)S/C(=C\C=C\c2ccccc2)C1=O)C1CCS(=O)(=O)C1 (configuration not stated) | n | n | 46 | n
COc1ccccc1/C=C1\SC(=S)N(CCC(=O)Nc2ccc(C(=O)O)c(O)c2)C1=O | n | n | n | 38.3
S=c1[nH]nc(-c2ccc(Cl)cc2)n1CCCN1CCOCC1 | n | 8.4 | n | n
CCCN1CCN(CCCNC(=O)CCNC(=O)Cn2ccc3ccccc3c2=O)CC1 | 5.4 | n | n | n
COC(=O)c1cc(C)sc1NC(=O)CN1CCN(C(=O)c2ccco2)CC1 | n | n | n | n
O=C(O)CC/C(=C\c1ccc2c(c1)OCO2)c1nc2ccccc2s1 | n | 11 | n | n
O=C1NN(c2ccccc2)C(=O)/C1=C\c1ccccc1OCC(=O)N1CCOCC1 | 4.5 | n | n | n
O=S(=O)(/N=C(\Sc1ccc(Cl)cc1)c1ccccc1)c1ccccc1 | n | n | n | n
COC(=O)c1cc(Sc2c(Cl)cccc2Cl)ccn1 | n | n | n | n
COc1ccc(NC(=O)CSC2=C(C#N)C(c3ccco3)C(C(=O)Nc3nc4ccccc4s3)=C(C)N2)cc1 (configuration not stated) | n | n | 48 | n
Cc1cc(NC(=O)CSc2ncnc3sccc23)no1 | n | n | n | n
CC(C)N1CCc2c(sc(NC(=O)c3nc4ccccc4s3)c2C(N)=O)C1 | n | n | n | n
CCOC(=O)c1c(-c2ccccc2)nc2ccccn12 | n | n | n | n
Cc1ccc(C(C)C)c(OCc2nn(CC(=O)c3ccc(OC(F)F)cc3)c3[n+]2CCCCC3)c1 | n | n | n | 37
CC1=CCC(C(=O)O)C(C(=O)NC2CCCCC2)C1 (configuration not stated) | 32 | n | n | n
CC(C)OC(=O)C(C(=O)C(F)(F)F)c1cc(NS(=O)(=O)c2ccc3ccccc3c2)c2ccccc2c1O (configuration not stated) | 9.1 | n | n | n
O=C(O)c1sccc1OCc1ccccc1 | n | n | n | n
N#Cc1c(NC(=O)CSc2ncnc3sccc23)oc(-c2ccco2)c1-c1ccco1 | 7.0 | n | 49.5 | n
COC(=O)c1c(NC(=O)c2ccnn2C)sc(C)c1C | 4.7 | n | n | n
CC(C)NC(=O)c1cccc2c1-c1ccccc1C2=O | n | n | n | n
SMILES | IMP-1 inh | VIM-2 inhibitor | core dimer inh | DNA FID counter
CC1(C)C(/C=C/C=C/C=C/C=C2\N(CCCCS(=O)(=O)O)c3ccc4ccccc4c3C2(C)C)=[N+](CCCCS(=O)(=O)[O-])c2ccc3ccccc3c21 | x | x | 69 | x
CCc1cc(=O)oc2c3c(cc(OCC(=O)NCc4cccnc4)c12)OC(C)(C)CC3 | n | n | n | n
Cc1c(OC(C)C(=O)NCCCN2CCCC2=O)ccc2c3c(c(=O)oc12)CCCC3 (configuration not stated) | n | 10 | n | n
Cc1ccn2c(Nc3ccc4c(c3)OCO4)c(-c3ccccn3)nc2c1 | n | 39 | n | n
Cc1ccccc1-n1c(SC/C(O)=C(\C#N)c2nc3ccccc3[nH]2)nnc1-c1ccncc1 | n | n | n | n
COC(=O)c1c(C(=O)OC)c2cc(C)ccn2c1Cl | n | 8.1 | n | n
C#CCOCCOCCOCCNc1nc(N2CCOCC2)nc(N2CCN(C(=O)[C@H](Cc3ccc(O)cc3)n3cc([C@@H](N)CC(C)C)nn3)CC2)n1 | n | n | n | n
Cc1cc2n(n1)C(c1ccc3c(c1)OCO3)Nc1c(C)cccc1-2 (configuration not stated) | n | n | n | n
COc1ccc(C(=O)Nc2ccc(Cn3ccnc3)cc2)cc1OC | n | 8.5 | n | n
O=C(COc1cc2oc(=O)c3c(c2cc1Cl)CCC3)NCc1ccccn1 | n | 10.4 | n | n
O=C(NCCNc1ccc([N+](=O)[O-])cc1)c1ccccc1F | n | n | n | n
CCCN1CCN(CCCNC(=O)Cn2nc(-c3ccc(C)cc3)ccc2=O)CC1 | 6.3 | n | n | n
COCCNc1nc2c(c(=O)n(Cc3ccccc3F)c(=O)n2C)n1C | n | n | n | n
CN1CCN(c2ccc(C(=O)c3ccccc3)cc2[N+](=O)[O-])CC1 | n | 8.3 | n | n
CCc1nc(NCCCN2CCOCC2)c2oc3ccccc3c2n1 | n | 11 | n | n
COc1ccc(CN2C(=O)Cc3c2nc(N)c2c(N)nc(N4CCCCC4)c(C#N)c32)cc1 | n | n | 56 | n
COc1cc(OC)cc(-c2n[nH]c(=S)n2-c2ccc3c(c2)OCO3)c1 | n | 8.7 | n | n
COc1ccc(Br)cc1C(=O)NC(=S)Nc1c(C)n(C)n(-c2ccccc2)c1=O | n | n | n | n
CCN(CC)CCOc1nc(C)nc2c1oc1ccccc12 | n | 8.6 | n | n
N#Cc1c(Sc2ncc(C(F)(F)F)cc2Cl)nsc1C/C=N\OCc1c(F)cccc1Cl | n | n | 54 | n
COc1cc(/C=C2/SC(=S)N(CC(=O)O)C2=O)ccc1OCC(=O)Nc1ccc(C)c(C)c1 | 7.5 | n | n | n
CC(C)Cn1c(-c2ccc(F)cc2)n[nH]c1=S | n | n | n | n
COc1ccc2c3c(cccc13)C(=O)N(O)C2=O | n | 9.0 | n | n
CCN(CC)C(=O)Oc1c(Cl)cc(Cl)c2cccnc12 | n | n | n | n
CC(C)NC(=O)c1nn2c(C(F)(F)F)cc(-c3ccco3)nc2c1Cl | n | n | n | n
CC(Oc1cc2oc(=O)c3c(c2cc1Cl)CCC3)C(=O)NCCCN1CCCC1=O (configuration not stated) | n | 9.1 | n | n
CCC1=Nc2ccccc2-c2nnc(SC)nc2O1 | n | 10.3 | n | n
O=C(C(c1ccccc1)c1ccccc1)N1CCOCC1 | n | n | n | n
